Legend:
Cavia porcellus [1] = assay: Percent inhibition of capsaicin-induced plasma extravasation in guinea-pig trachea at 3 mg/kg intravenous administration; format: functional
Cavia porcellus [2] = assay: Inhibition of capsaicin-induced plasma extravasation in guinea-pig trachea on intravenous administration; format: functional
Substance-P receptor = Substance-P receptor (Homo sapiens, UniProt P25103); assay: Inhibition of [125I]-BH-Substance P binding to tachykinin receptor 1 in human IM-9 cells; format: cell-based
Chain of Substance-P receptor (P25103 whole entry): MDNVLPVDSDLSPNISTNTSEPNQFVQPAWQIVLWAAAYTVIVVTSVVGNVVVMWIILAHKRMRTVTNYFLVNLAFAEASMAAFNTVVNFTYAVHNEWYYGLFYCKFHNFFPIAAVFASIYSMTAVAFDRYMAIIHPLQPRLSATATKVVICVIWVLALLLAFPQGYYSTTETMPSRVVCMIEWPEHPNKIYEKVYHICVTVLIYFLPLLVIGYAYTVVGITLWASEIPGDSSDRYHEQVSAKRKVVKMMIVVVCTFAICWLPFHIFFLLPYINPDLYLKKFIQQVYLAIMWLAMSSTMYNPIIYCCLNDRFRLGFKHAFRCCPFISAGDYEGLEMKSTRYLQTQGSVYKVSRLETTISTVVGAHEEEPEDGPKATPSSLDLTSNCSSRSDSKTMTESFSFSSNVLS

Cavia porcellus [3] = assay: Inhibition of capsaicin-induced plasma extravasation in guinea-pig trachea on peroral administration; format: functional; details: po
How it was run: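 Male Hartley guinea pigs (n = 6); sample given orally 45 min before pentobarbital 35 mg/kg ip. Capsaicin […] plus Evans' blue 20 mg/kg iv in ethanol-saline (3:7); trachea removed 10 min later after saline perfusion. Dye extracted in acetone-sodium sulfate and read at 620 nm per g tissue. Inhibition calculated relative to blank and control means.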

Row | Structure (SMILES) | IC50 (Substance-P receptor) [nM] | other results
1 | COc1ccccc1CNCc1c(-c2ccccc2)c2cc(C)c(C)cc2c(=O)n1C | – | inhibition in vivo at 3 mg/kg (Cavia porcellus [1]): 36.3%
2 | Cn1c(C(=O)NCc2cc(C(F)(F)F)cc(C(F)(F)F)c2)c(-c2ccc(F)cc2)c2cccnc2c1=O | 1.1 | ED50 (Cavia porcellus [2]): 0.48 mg/kg
3 | COc1ccccc1CNCc1c(-c2ccccc2)c2ccccc2c(=O)n1C | 460 | –
4 | Cc1cc2c(-c3ccccc3)c(C(=O)N(C)Cc3cc(C(F)(F)F)cc(C(F)(F)F)c3)n(C)c(=O)c2cc1C | – | ED50 (Cavia porcellus [2]): 0.49 mg/kg
5 | Cc1cc2c(-c3ccccc3)c(CNCc3cc(C(F)(F)F)cc(C(F)(F)F)c3)n(C)c(=O)c2cc1C | 250 | –
6 | Cc1cc(C)cc(CN(C)C(=O)c2c(-c3ccccc3C)c3ccccc3c(=O)n2C)c1 | 32 | –
7 | CN(Cc1ccccc1Cl)C(=O)Nc1c(-c2ccc(F)cc2)c2ccccc2c(=O)n1C | 480 | –
8 | Cc1cc2c(-c3ccccc3)c(NC(=O)N(C)Cc3ccccc3)n(C)c(=O)c2cc1C | – | inhibition in vivo at 3 mg/kg (Cavia porcellus [1]): 57.3%
9 | Cc1ccccc1-c1c(C(=O)N(C)Cc2cc(C(F)(F)F)cc(C(F)(F)F)c2)n(C)c(=O)c2ccccc12 | – | ED50 (Cavia porcellus [2]): 0.18 mg/kg; ED50 (Cavia porcellus [3]): 0.81 mg/kg
10 | Cc1cc(C)cc(CN(C)C(=O)Nc2c(-c3ccccc3)c3cc(C)c(C)cc3c(=O)n2C)c1 | 28 | –
11 | CN(Cc1cc(C(F)(F)F)cc(C(F)(F)F)c1)C(=O)c1c(-c2ccc(F)cc2)c2ccccc2c(=O)n1C | 0.4 | ED50 (Cavia porcellus [2]): 0.063 mg/kg; ED50 (Cavia porcellus [3]): 1 mg/kg
12 | Cc1ccc(-c2c(C(=O)N(C)Cc3cc(C)cc(C)c3)n(C)c(=O)c3ncccc23)cc1 | 4.4 | –
13 | COc1ccccc1CNC(=O)c1c(-c2ccccc2C)c2ccccc2c(=O)n1C | 470 | –
14 | CN(Cc1cc(C(F)(F)F)cc(C(F)(F)F)c1)Cc1c(-c2ccccc2)c2ccccc2c(=O)n1C | 600 | –
15 | CN(Cc1cc(C(F)(F)F)cc(C(F)(F)F)c1)C(=O)c1c(-c2ccc(F)cc2)c2cccnc2c(=O)n1C | 0.21 | ED50 (Cavia porcellus [2]): 0.017 mg/kg; ED50 (Cavia porcellus [3]): 0.068 mg/kg
16 | Cc1cc2c(-c3ccccc3)c(NC(=O)NCc3ccccc3)n(C)c(=O)c2cc1C | 140 | –

Row | Structure (SMILES) | IC50 (Substance-P receptor) [nM] | other results
17 | Cc1cccc(NC(=O)Nc2c(-c3ccccc3)c3cc(C)c(C)cc3c(=O)n2C)c1 | 840 | –
18 | Cc1ccccc1-c1c(C(=O)NCc2cc(C(F)(F)F)cc(C(F)(F)F)c2)n(C)c(=O)c2ccccc12 | – | ED50 (Cavia porcellus [2]): 1.1 mg/kg
19 | COc1ccccc1CNC(=O)c1c(-c2ccccc2)c2ccccc2c(=O)n1C | 860 | –
20 | Cc1cc2c(-c3ccccc3)c(NC(=O)N(C)Cc3cc(C(F)(F)F)cc(C(F)(F)F)c3)n(C)c(=O)c2cc1C | 54 | –
21 | COc1ccccc1CN(C)C(=O)c1c(-c2ccc(F)cc2)c2cccnc2c(=O)n1C | – | ED50 (Cavia porcellus [2]): 0.084 mg/kg
22 | CN(Cc1c(-c2ccccc2)c2ccccc2c(=O)n1C)C(=O)Cc1cc(C(F)(F)F)cc(C(F)(F)F)c1 | 110 | –
23 | Cc1cc(C)cc(CN(C)C(=O)c2c(-c3ccc(F)cc3)c3cccnc3c(=O)n2C)c1 | 5.1 | –
24 | Cc1ccc(-c2c(C(=O)N(C)Cc3cc(Cl)cc(Cl)c3)n(C)c(=O)c3ncccc23)cc1 | 3.4 | –
25 | COc1ccccc1CN(C)Cc1c(-c2ccccc2)c2cc(C)c(C)cc2c(=O)n1C | 800 | –
26 | CN(Cc1ccccc1Cl)C(=O)c1c(-c2ccc(F)cc2)c2cccnc2c(=O)n1C | 32 | –
27 | Cc1cc2c(-c3ccccc3)c(NC(=O)N(C)Cc3ccccc3Cl)n(C)c(=O)c2cc1C | – | inhibition in vivo at 3 mg/kg (Cavia porcellus [1]): 58.5%
28 | CN(Cc1cc(C(F)(F)F)cc(C(F)(F)F)c1)C(=O)c1c(-c2ccccc2)c2cccnc2c(=O)n1C | 0.25 | ED50 (Cavia porcellus [2]): 0.027 mg/kg; ED50 (Cavia porcellus [3]): 0.17 mg/kg
29 | CN(Cc1ccccc1)C(=O)Nc1c(-c2ccccc2)c2ccccc2c(=O)n1C | 1100 | –
30 | Cc1ccc(-c2c(C(=O)N(C)Cc3cc(C(F)(F)F)cc(C(F)(F)F)c3)n(C)c(=O)c3ncccc23)cc1 [7-METHYL-8-OXO-5-P-TOLYL-7,8-DIHYDRO-[1,7]NAPHTHYRIDINE-6-CARBOXYLIC ACID (3,5-BIS-TRIFLUOROMETHYL-BENZYL)-METHYL-AMIDE (STRUCTURAL MIX)] | 7 | ED50 (Cavia porcellus [3]): 0.11 mg/kg
31 | COc1ccccc1CN[C@H]1CCCN[C@H]1c1ccccc1 [CP-99994] | – | ED50 (Cavia porcellus [2]): 0.017 mg/kg; ED50 (Cavia porcellus [3]): 8.7 mg/kg
